Measurements taken from ChEMBL document CHEMBL3632575, “Structure-Activity Relationships of the Peptide Kappa Opioid Receptor Antagonist Zyklophin” (J Med Chem, 2015).
pKi: −log10 of the molar value. One block for each compound: values may come before it. Active and inactive are the calls of the source. The rule behind the calls is not given here.

Legend:
[1] = molecular target: Kappa-type opioid receptor (Homo sapiens) (UniProt P41145); assay: Agonist activity at kappa-opioid receptor (unknown origin) at 10 uM after 90 mins by [35S]GTPgammaS binding assay; format: functional
Summary of the method: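 KOR-containing membranes were incubated in duplicate with [35S]GTPγS (0.1–0.2 nM) and 10 µM peptide for 90 min at 22 °C in 50 mM HEPES, pH 7.4. Specific binding is total minus binding with 3 µM unlabeled GTPγS. Efficacy is expressed relative to the full agonist Dyn A(1-13)NH2, from at least two independent experiments.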

Rattus norvegicus = species: Rattus norvegicus; assay: Selectivity ratio, ratio of Ki for rat mu-opioid receptor to Ki for rat kappa-opioid receptor
[2] = molecular target: Kappa-type opioid receptor (Homo sapiens) (UniProt P41145); assay: Antagonist activity at kappa-opioid receptor (unknown origin) assessed as inhibition of DynA(1-13)-induced [35S]-GTPgammaS binding after 90 mins; format: functional
Summary of the method: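 Antagonism was measured in a [35S]GTPγS (0.1–0.2 nM) binding assay on KOR membranes, run in duplicate for 90 min at 22 °C in 50 mM HEPES, pH 7.4, with Dyn A(1-13)NH2 as the stimulating agonist. Specific binding is total minus binding with 3 µM GTPγS. KB was derived by Schild analysis from shifts of the agonist concentration-response curve, averaged over 2–5 independent experiments, with 95% confidence intervals.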

[3] = Retention time of the compound by RP-HPLC; format: physicochemical
Summary of the method: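 Analytical RP-HPLC on a C18 column (5 µ, 300 Å, 4.6 × 50 mm). System 1: 5–50% acetonitrile in water, both with 0.1% TFA, over 45 min at 1 mL/min. System 2: 15–60% methanol/0.1% TFA over 45 min at 1.0 mL/min. System 3: 1–21% acetonitrile against aqueous 0.09 M TEAP, pH 2.5, over 40 min.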

[4] = molecular target: Kappa-type opioid receptor (Rattus norvegicus, UniProt P34975); assay: Displacement of [3H]diprenorphine from rat kappa-opioid receptor expressed in CHO cells after 90 mins by scintillation counter; format: cell-based
Summary of the method: (§1)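 Membranes from CHO cells stably expressing cloned rat KOR or MOR were incubated in triplicate with test peptide at 0.1 nM–10 µM for 90 min at 22 °C in 50 mM Tris, pH 7.4. […] Nonspecific binding was set with 10 µM unlabeled Dyn A(1-13)NH2 (KOR) or DAMGO (MOR). Ki is the mean ± S.E.M. of at least three independent experiments.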

[5] = molecular target: Kappa-type opioid receptor (Rattus norvegicus) (UniProt P34975); assay: Displacement of [3H]diprenorphine from rat kappa-opioid receptor expressed in CHO cells after 90 mins by scintillation counter relative to zyklophin; format: cell-based
Mu-type opioid receptor = Mu-type opioid receptor (Rattus norvegicus, UniProt P33535); assay: Displacement of [3H]DAMGO from rat mu-opioid receptor expressed in CHO cells after 90 mins by scintillation counter; format: cell-based; summary of the method: as §1
Sequence of Mu-type opioid receptor (P33535 whole entry): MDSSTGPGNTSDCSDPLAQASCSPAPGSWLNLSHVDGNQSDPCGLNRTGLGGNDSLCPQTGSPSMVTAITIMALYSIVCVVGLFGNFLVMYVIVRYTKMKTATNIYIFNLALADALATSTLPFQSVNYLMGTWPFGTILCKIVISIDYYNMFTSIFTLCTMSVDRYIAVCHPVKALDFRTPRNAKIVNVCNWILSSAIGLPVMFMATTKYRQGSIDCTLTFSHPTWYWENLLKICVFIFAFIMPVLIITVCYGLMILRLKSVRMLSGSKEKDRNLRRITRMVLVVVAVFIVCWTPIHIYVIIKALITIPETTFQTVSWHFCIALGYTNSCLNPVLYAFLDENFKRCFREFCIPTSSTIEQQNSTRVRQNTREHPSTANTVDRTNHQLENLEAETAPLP

Sequence of Kappa-type opioid receptor (Homo sapiens) (P41145 whole entry): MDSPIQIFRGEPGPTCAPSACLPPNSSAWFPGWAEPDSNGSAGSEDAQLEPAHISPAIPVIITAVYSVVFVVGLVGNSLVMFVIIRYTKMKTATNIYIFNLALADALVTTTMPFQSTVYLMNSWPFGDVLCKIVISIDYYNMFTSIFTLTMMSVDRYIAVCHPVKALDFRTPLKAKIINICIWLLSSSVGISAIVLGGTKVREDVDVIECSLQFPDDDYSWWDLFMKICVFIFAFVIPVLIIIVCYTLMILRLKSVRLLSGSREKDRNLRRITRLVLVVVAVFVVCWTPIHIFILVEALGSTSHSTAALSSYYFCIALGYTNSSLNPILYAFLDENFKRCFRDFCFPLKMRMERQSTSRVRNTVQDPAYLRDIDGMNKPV
Sequence of Kappa-type opioid receptor (Rattus norvegicus) (P34975 whole entry): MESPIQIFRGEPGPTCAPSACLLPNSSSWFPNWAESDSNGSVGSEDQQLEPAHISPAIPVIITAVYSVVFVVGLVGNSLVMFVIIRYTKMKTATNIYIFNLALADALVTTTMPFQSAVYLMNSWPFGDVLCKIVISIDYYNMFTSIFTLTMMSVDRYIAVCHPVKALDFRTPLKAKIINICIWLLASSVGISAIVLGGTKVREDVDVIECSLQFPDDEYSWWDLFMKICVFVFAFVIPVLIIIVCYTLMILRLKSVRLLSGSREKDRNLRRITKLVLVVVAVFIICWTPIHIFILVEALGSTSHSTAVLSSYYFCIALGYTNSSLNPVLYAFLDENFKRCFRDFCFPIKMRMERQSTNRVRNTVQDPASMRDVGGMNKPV
Sequence of Kappa-type opioid receptor (P34975 whole entry): as above

SMILES: N=C(N)NCCC[C@@H]1NC(=O)[C@H](CCCNC(=N)N)NC(=O)[C@H](NC(=O)[C@H](Cc2ccccc2)NC(=O)CNC(=O)CNC(=O)[C@H](Cc2ccc(O)cc2)NCCc2ccccc2)CC(=O)NC[C@@H](C(=O)N[C@@H](CCCNC(=N)N)C(=O)N2CCC[C@H]2C(=O)N[C@@H](CCCCN)C(N)=O)NC1=O
Activity [1]: Active

SMILES: CN[C@@H](Cc1ccc(O)cc1)C(=O)NCC(=O)NCC(=O)N[C@@H](Cc1ccccc1)C(=O)N[C@@H]1CC(=O)NC[C@@H](C(=O)N[C@@H](CCCNC(=N)N)C(=O)N2CCC[C@H]2C(=O)N[C@@H](CCCCN)C(N)=O)NC(=O)[C@H](CCCNC(=N)N)NC(=O)[C@H](CCCNC(=N)N)NC1=O
Activity [1]: Active

SMILES: C=CCN[C@@H](Cc1ccc(O)cc1)C(=O)NCC(=O)NCC(=O)N[C@@H](Cc1ccccc1)C(=O)N[C@@H]1CC(=O)NC[C@@H](C(=O)N[C@@H](CCCNC(=N)N)C(=O)N2CCC[C@H]2C(=O)N[C@@H](CCCCN)C(N)=O)NC(=O)[C@H](CCCNC(=N)N)NC(=O)[C@H](CCCNC(=N)N)NC1=O
Activity [1]: Active

SMILES: C[C@@H]1NC(=O)[C@H](NC(=O)[C@H](Cc2ccccc2)NC(=O)CNC(=O)CNC(=O)[C@H](Cc2ccc(O)cc2)NCc2ccccc2)CC(=O)NC[C@@H](C(=O)N[C@@H](CCCNC(=N)N)C(=O)N2CCC[C@H]2C(=O)N[C@@H](CCCCN)C(N)=O)NC(=O)[C@H](CCCNC(=N)N)NC1=O
Activity [1]: inactive

SMILES: C[C@H](NCc1ccccc1)C(=O)NCC(=O)NCC(=O)N[C@@H](Cc1ccccc1)C(=O)N[C@@H]1CC(=O)NC[C@@H](C(=O)N[C@@H](CCCNC(=N)N)C(=O)N2CCC[C@H]2C(=O)N[C@@H](CCCCN)C(N)=O)NC(=O)[C@H](CCCNC(=N)N)NC(=O)[C@H](CCCNC(=N)N)NC1=O
Activity [1]: inactive

SMILES: C[C@H](NC(=O)[C@@H]1CNC(=O)C[C@@H](NC(=O)[C@H](Cc2ccccc2)NC(=O)CNC(=O)CNC(=O)[C@H](Cc2ccc(O)cc2)NCc2ccccc2)C(=O)N[C@@H](CCCNC(=N)N)C(=O)N[C@@H](CCCNC(=N)N)C(=O)N1)C(=O)N1CCC[C@H]1C(=O)N[C@@H](CCCCN)C(N)=O
Activity [1]: inactive

SMILES: N=C(N)NCCC[C@@H]1NC(=O)[C@H](CCCNC(=N)N)NC(=O)[C@H](NC(=O)[C@H](Cc2ccccc2)NC(=O)CNC(=O)CNC(=O)[C@H](Cc2ccc(O)cc2)NCc2ccccc2)CC(=O)NCCC[C@@H](C(=O)N[C@@H](CCCNC(=N)N)C(=O)N2CCC[C@H]2C(=O)N[C@@H](CCCCN)C(N)=O)NC1=O
Activity [1]: Active

SMILES: CC1NC(=O)C[C@@H](NC(=O)[C@H](Cc2ccccc2)NC(=O)CNC(=O)CNC(=O)[C@H](Cc2ccc(O)cc2)NCc2ccccc2)C(=O)N[C@@H](CCCNC(=N)N)C(=O)N[C@@H](CCCNC(=N)N)C(=O)NC1C(=O)N[C@@H](CCCNC(=N)N)C(=O)N1CCC[C@H]1C(=O)N[C@@H](CCCCN)C(N)=O (some centres undefined)
Ratio Ki (Rattus norvegicus): 8
Activity [1]: Active

SMILES: C[C@H](NC(=O)CNC(=O)CNC(=O)[C@H](Cc1ccc(O)cc1)NCc1ccccc1)C(=O)N[C@@H]1CC(=O)NC[C@@H](C(=O)N[C@@H](CCCNC(=N)N)C(=O)N2CCC[C@H]2C(=O)N[C@@H](CCCCN)C(N)=O)NC(=O)[C@H](CCCNC(=N)N)NC(=O)[C@H](CCCNC(=N)N)NC1=O
Activity [1]: inactive

SMILES: C[C@@H]1NC(=O)[C@H](CCCNC(=N)N)NC(=O)[C@H](NC(=O)[C@H](Cc2ccccc2)NC(=O)CNC(=O)CNC(=O)[C@H](Cc2ccc(O)cc2)NCc2ccccc2)CC(=O)NCC(C(=O)N[C@@H](CCCNC(=N)N)C(=O)N2CCC[C@H]2C(=O)N[C@@H](CCCCN)C(N)=O)NC1=O (some centres undefined)
Activity [1]: inactive
Activity [2]: inactive

Retention_time [3]: 17.3 min
SMILES: N=C(N)NCCC[C@@H]1NC(=O)[C@H](CCCNC(=N)N)NC(=O)[C@H](NC(=O)[C@H](Cc2ccccc2)NC(=O)CNC(=O)CNC(=O)[C@@H](Cc2ccc(O)cc2)NCc2ccccc2)CC(=O)NC[C@@H](C(=O)N[C@@H](CCCNC(=N)N)C(=O)N2CCC[C@H]2C(=O)N[C@@H](CCCCN)C(N)=O)NC1=O

SMILES: CC[C@H](C)[C@H](NC(=O)[C@H](CCCNC(=N)N)NC(=O)[C@H](CCCNC(=N)N)NC(=O)[C@@H](CC(N)=O)NC(=O)[C@H](Cc1ccccc1)NC(=O)CNC(=O)CNC(=O)[C@H](Cc1ccc(O)cc1)NCc1ccccc1)C(=O)N[C@@H](CCCNC(=N)N)C(=O)N1CCC[C@H]1C(=O)N[C@@H](CCCCN)C(N)=O
pKi [4]: 6.39
fold change (FC) [5]: 0.23
pKi (Mu-type opioid receptor): 5.61
Ratio Ki (Rattus norvegicus): 6

SMILES: N=C(N)NCCC[C@@H]1NC(=O)[C@H](CCCNC(=N)N)NC(=O)[C@H](NC(=O)[C@H](Cc2ccccc2)NC(=O)CNC(=O)CNC(=O)[C@H](Cc2ccc(O)cc2)NC(=O)c2ccccc2)CC(=O)NC[C@@H](C(=O)N[C@@H](CCCNC(=N)N)C(=O)N2CCC[C@H]2C(=O)N[C@@H](CCCCN)C(N)=O)NC1=O
Activity [1]: Active

SMILES: N=C(N)NCCC[C@@H]1NC(=O)[C@H](CCCNC(=N)N)NC(=O)[C@H](NC(=O)[C@H](Cc2ccccc2)NC(=O)CNC(=O)CNC(=O)[C@H](Cc2ccc(O)cc2)NCC2CC2)CC(=O)NC[C@@H](C(=O)N[C@@H](CCCNC(=N)N)C(=O)N2CCC[C@H]2C(=O)N[C@@H](CCCCN)C(N)=O)NC1=O
Activity [1]: Active
